This is an account of results in ChEMBL document CHEMBL1137338, “Effects of substitution on 9-(3-bromo-4-fluorophenyl)-5,9-dihydro-3H,4H-2,6-dioxa-4- azacyclopenta[b]naphthalene-1,8-dione, a dihydropyridine ATP-sensitive potassium channel opener” (J Med Chem, 2006).

For the assay, the target named is Sulfonylurea receptor 2, Kir6.2 (Homo sapiens, UniProt O60706+Q14654). As to the kind of experiment: Ability to open human urinary bladder Kir6.2 channel containing SUR2B in Ltk cells by FLIPR assay. It is filed as functional, cell-based. In a few lines: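 Ltk- cells stably transfected with the Kir6.2/SUR2B exon 17- splice variant. Membrane potential was followed with DiBAC dye in a 96-well cell-based kinetic fluorescence (FLIPR) assay. The highest concentration tested was 10 µM. Each compound's maximal fluorescence response was expressed as % of the response to the reference opener.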
Chain of Sulfonylurea receptor 2, Kir6.2 (Q14654 whole entry, canonical isoform): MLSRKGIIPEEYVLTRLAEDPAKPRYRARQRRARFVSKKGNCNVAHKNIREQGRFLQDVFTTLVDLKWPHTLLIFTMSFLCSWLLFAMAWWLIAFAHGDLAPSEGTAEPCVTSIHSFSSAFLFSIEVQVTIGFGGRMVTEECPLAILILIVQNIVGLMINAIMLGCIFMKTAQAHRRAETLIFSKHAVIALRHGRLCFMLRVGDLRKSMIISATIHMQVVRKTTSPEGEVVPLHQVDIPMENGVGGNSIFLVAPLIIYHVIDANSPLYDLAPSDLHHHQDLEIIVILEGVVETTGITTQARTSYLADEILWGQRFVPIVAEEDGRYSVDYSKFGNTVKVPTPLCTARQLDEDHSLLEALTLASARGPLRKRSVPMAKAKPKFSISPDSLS
Chain of Sulfonylurea receptor 2, Kir6.2 (O60706 whole entry, canonical isoform): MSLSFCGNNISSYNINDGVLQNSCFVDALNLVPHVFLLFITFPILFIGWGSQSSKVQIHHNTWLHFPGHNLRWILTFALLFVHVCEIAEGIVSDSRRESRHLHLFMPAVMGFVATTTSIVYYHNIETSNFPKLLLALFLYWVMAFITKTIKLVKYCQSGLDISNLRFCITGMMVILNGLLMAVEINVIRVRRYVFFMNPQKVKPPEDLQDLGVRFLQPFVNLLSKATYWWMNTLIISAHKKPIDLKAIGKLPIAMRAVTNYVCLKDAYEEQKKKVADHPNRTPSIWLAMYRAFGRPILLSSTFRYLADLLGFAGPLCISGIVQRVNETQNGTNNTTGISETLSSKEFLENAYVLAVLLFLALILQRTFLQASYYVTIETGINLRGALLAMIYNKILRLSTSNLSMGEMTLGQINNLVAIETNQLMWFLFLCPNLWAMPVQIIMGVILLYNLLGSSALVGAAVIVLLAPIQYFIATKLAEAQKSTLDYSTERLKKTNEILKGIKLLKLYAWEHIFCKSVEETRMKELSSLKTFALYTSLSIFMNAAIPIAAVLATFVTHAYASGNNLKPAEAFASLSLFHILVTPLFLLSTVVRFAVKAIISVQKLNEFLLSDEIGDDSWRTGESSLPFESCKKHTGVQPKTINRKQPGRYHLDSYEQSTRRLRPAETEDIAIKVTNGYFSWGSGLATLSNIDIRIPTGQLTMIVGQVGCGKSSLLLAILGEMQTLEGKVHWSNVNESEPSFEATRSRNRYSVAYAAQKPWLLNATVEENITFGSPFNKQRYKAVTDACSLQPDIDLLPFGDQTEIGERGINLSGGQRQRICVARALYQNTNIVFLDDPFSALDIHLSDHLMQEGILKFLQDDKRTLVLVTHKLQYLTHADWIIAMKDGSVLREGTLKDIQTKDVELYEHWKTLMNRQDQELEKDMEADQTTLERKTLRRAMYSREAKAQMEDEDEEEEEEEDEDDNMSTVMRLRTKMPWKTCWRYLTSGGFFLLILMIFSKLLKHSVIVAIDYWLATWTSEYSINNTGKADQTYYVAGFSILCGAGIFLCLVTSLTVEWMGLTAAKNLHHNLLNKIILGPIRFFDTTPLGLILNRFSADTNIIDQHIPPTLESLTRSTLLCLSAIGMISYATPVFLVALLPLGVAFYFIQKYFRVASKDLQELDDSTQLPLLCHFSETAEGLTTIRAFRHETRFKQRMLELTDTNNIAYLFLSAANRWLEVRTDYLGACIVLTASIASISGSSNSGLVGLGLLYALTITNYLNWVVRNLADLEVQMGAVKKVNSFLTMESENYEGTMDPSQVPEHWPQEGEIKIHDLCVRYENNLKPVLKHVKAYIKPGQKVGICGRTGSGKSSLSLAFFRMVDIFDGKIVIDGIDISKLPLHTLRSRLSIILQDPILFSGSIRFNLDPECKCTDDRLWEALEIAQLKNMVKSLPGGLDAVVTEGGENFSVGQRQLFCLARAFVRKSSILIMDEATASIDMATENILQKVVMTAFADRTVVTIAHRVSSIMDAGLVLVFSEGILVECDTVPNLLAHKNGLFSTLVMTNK
Turning to `O=C1COCC2=C1C(c1ccc(F)c(Br)c1)C1=C(O)C3(CCCC3)OCC1=N2` (configuration not stated), the EC50 is above 10000 nM. Take `CC[C@H]1OCC(O)=C2C1=NC1=C(C(=O)COC1)[C@H]2c1ccc(Cl)c(Br)c1` (racemic): the EC50 was 1620 nM. This counts as single-digit micromolar. `CCC[C@H]1OC(O)=C2C1=NC1=C(C(=O)COC1)[C@H]2c1ccc(F)c(Cl)c1` (racemic) had an EC50 of 67.6 nM. As for `CC[C@H]1OCC(O)=C2C1=NC1=C(C(=O)COC1)[C@H]2c1ccc(C)c(Br)c1` (racemic), a half-maximal effect (EC50) was put at 1580 nM. The molecule `CCC[C@H]1OC(O)=C2C1=NC1=C(C(=O)COC1)[C@H]2c1ccc(Cl)c(Cl)c1` (racemic) had an EC50 of 603 nM. `CCC[C@H]1OC(O)=C2C1=NC1=C(C(=O)COC1)[C@H]2c1ccc(Br)c(Br)c1` (racemic) showed an EC50 of 331 nM. Against the preceding molecule, the EC50 is about 1.8-fold lower. `CCC[C@H]1OC(O)=C2C1=NC1=C(C(=O)COC1)[C@H]2c1ccc(Cl)c(Br)c1` (racemic) had an EC50 of 174 nM.

As to `CC[C@@H]1OCC2=C(C1=O)[C@@H](c1ccc(F)c(Br)c1)C1=C(O)OCC1=N2` (racemic), the EC50 is above 10000 nM. In turn, `C[C@H]1OC(O)=C2C1=NC1=C(C(=O)COC1)[C@H]2c1ccc(F)c(Br)c1` (racemic) showed an EC50 of 1000 nM. In turn, `CC[C@H]1OCC(O)=C2C1=NC1=C(C(=O)COC1)[C@H]2c1ccc(Cl)c(Cl)c1` (racemic) showed a concentration giving a half-maximal response (EC50) of 105 nM. `COC[C@H]1OC(O)=C2C1=NC1=C(C(=O)COC1)[C@H]2c1ccc(F)c(Br)c1` (racemic) had an EC50 of 22.9 nM. This EC50 lies about 4.6-fold lower than the previous one. Regarding `CCC[C@H]1OC(O)=C2C1=NC1=C(C(=O)COC1)[C@H]2c1ccc(C)c(Br)c1` (racemic), the midpoint of the response, the EC50, lay at 398 nM. `CCC[C@@H]1OC(O)=C2C1=NC1=C(C(=O)COC1)[C@H]2c1ccc(F)c(Br)c1` (racemic) gave an EC50 of 5.13 nM. For `CCC[C@H]1OC(O)=C2C1=NC1=C(C(=O)COC1)[C@H]2c1ccc(Br)c(Cl)c1` (racemic), the EC50 was 427 nM.

Molecule `CC[C@H]1OC(O)=C2C1=NC1=C(C(=O)COC1(C)C)[C@H]2c1ccc(F)c(Br)c1` (racemic) showed an EC50 of 3470 nM.

With `CC[C@@H]1OC(O)=C2C1=NC1=C(C(=O)COC1)[C@H]2c1ccc(F)c(Br)c1` (racemic), the EC50 is 35.5 nM. This EC50 lies about 98-fold lower than the previous one. The molecule `CC[C@@H]1OCC(O)=C2C1=NC1=C(C(=O)COC1)[C@H]2c1ccc(F)c(Br)c1` (racemic) had an EC50 of 14.1 nM.

In turn, `C[C@@H]1OCC2=C(C1=O)[C@H](c1ccc(F)c(Br)c1)C1=C(O)OCC1=N2` (racemic) had an EC50 of 457 nM. As to `CC[C@H]1OCC(O)=C2C1=NC1=C(C(=O)COC1)[C@H]2c1ccc(Br)c(Br)c1` (racemic), the response was half-maximal at 135 nM (EC50). Consider `CC(C)C[C@H]1OC(O)=C2C1=NC1=C(C(=O)COC1)[C@H]2c1ccc(F)c(Br)c1` (racemic), for which the EC50 was above 10000 nM. The molecule `CC[C@H]1OCC(O)=C2C1=NC1=C(C(=O)COC1)[C@H]2c1ccc(F)c(Cl)c1` (racemic) had an EC50 of 457 nM. As for `CCCC[C@H]1OC(O)=C2C1=NC1=C(C(=O)COC1)[C@H]2c1ccc(F)c(Br)c1` (racemic), the EC50 was 2190 nM. This EC50 is about 4.8-fold higher than that of the molecule before. For the molecule `CC[C@H]1OCC(O)=C2C1=NC1=C(C(=O)COC1)[C@H]2c1ccc(F)c(I)c1` (racemic), a half-maximal effect (EC50) was put at 12000 nM. Compared with the last molecule, the EC50 is about 5.5-fold higher.

`CC[C@H]1OCC(O)=C2C1=NC1=C(C(=O)COC1)[C@H]2c1ccc(Br)c(Cl)c1` (racemic) had an EC50 of 1000 nM. Against the preceding molecule, the EC50 is about 12-fold lower.

`CC[C@H]1OCC(O)=C2C1=NC1=C(C(=O)COC1)[C@H]2c1ccc(F)c(Br)c1` (racemic): the EC50 is 186 nM.

Turning to `C[C@@H]1OCC2=C(C1=O)[C@@H](c1ccc(F)c(Br)c1)C1=C(O)OCC1=N2` (racemic), the EC50 is 501 nM. Compared with the last molecule, the EC50 is about 2.7-fold higher. For `CCC[C@H]1OC(O)=C2C1=NC1=C(C(=O)COC1)[C@H]2c1ccc(F)c(I)c1` (racemic), the EC50 was 75.9 nM.

Regarding `C[C@@H]1OC(O)=C2C1=NC1=C(C(=O)COC1)[C@H]2c1ccc(F)c(Br)c1` (racemic), the EC50 is 5.5 nM. In the case of `CC[C@H]1OC(O)=C2C1=NC1=C(C(=O)C(C)(C)OC1)[C@H]2c1ccc(F)c(Br)c1` (racemic), the half-maximal effective concentration (EC50) is 282 nM. Compared with the last molecule, the EC50 is about 51-fold higher. `CCCCC[C@H]1OC(O)=C2C1=NC1=C(C(=O)COC1)[C@H]2c1ccc(F)c(Br)c1` (relative stereo) showed an EC50 above 10000 nM. With `CC[C@H]1C2=C(C(=O)N1C)[C@H](c1ccc(F)c(Br)c1)C1=C(O)COCC1=N2` (relative stereo) the figure was above 10000 nM; with `CCCCC[C@@H]1OC(O)=C2C1=NC1=C(C(=O)COC1)[C@H]2c1ccc(F)c(Br)c1` (relative stereo), above 10000 nM. The molecule `CC(C)[C@H]1OC(O)=C2C1=NC1=C(C(=O)COC1)[C@H]2c1ccc(F)c(Br)c1` (relative stereo) had an EC50 above 10000 nM. Molecule `CC[C@@H]1C2=C(C(=O)N1C)[C@H](c1ccc(F)c(Br)c1)C1=C(O)COCC1=N2` (relative stereo) had an EC50 above 10000 nM. As for `CC1(C)OCC2=C(C1=O)C(c1ccc(F)c(Br)c1)C1=C(O)OCC1=N2` (single isomer, unassigned; (+)), the EC50 is 26.9 nM. Take `O=C1COCC2=C1C(c1ccc(F)c(Br)c1)C1=C(O)OCC1=N2` (stereo in doubt; 6): the EC50 was 45.7 nM.

Regarding `C[C@@H]1OCC2=C(C1=O)[C@@H](c1ccc(F)c(Br)c1)C1=C(O)OCC1=N2` (stereo in doubt; 7a), the EC50 was 174 nM. With `C[C@@H]1OCC2=C(C1=O)[C@@H](c1ccc(F)c(Br)c1)C1=C(O)OCC1=N2` (stereo in doubt; 7b), the EC50 is 513 nM. `C[C@@H]1OCC2=C(C1=O)[C@H](c1ccc(F)c(Br)c1)C1=C(O)OCC1=N2` (stereo in doubt; 8a): the EC50 was 72.4 nM. This EC50 lies about 7.1-fold lower than the previous one. In turn, `C[C@@H]1OCC2=C(C1=O)[C@H](c1ccc(F)c(Br)c1)C1=C(O)OCC1=N2` (stereo in doubt; 8b) showed an EC50 of 295 nM. Regarding `CC1(C)OCC2=C(C1=O)C(c1ccc(F)c(Br)c1)C1=C(O)OCC1=N2` (stereo in doubt; 9), the EC50 is 24 nM.

`CC1(C)OCC2=C(C1=O)C(c1ccc(F)c(Br)c1)C1=C(O)OCC1=N2` (stereo in doubt; 9b): the midpoint of the response, the EC50, lay at 2820 nM. `C[C@@H]1OC(O)=C2C1=NC1=C(C(=O)COC1)[C@H]2c1ccc(F)c(Br)c1` (stereo in doubt; 17b) gave a concentration for a half-maximal effect (EC50) of 51.3 nM. Against the preceding molecule, the EC50 is about 55-fold lower.

`C[C@H]1OC(O)=C2C1=NC1=C(C(=O)COC1)[C@H]2c1ccc(F)c(Br)c1` (stereo in doubt; 18a) had an EC50 of 64.6 nM. The molecule `C[C@H]1OC(O)=C2C1=NC1=C(C(=O)COC1)[C@H]2c1ccc(F)c(Br)c1` (stereo in doubt; 18b) had an EC50 of 257 nM. In the case of `CC[C@@H]1OC(O)=C2C1=NC1=C(C(=O)COC1)[C@H]2c1ccc(F)c(Br)c1` (stereo in doubt; 20a), the EC50 is 3.89 nM. With `CC[C@@H]1OC(O)=C2C1=NC1=C(C(=O)COC1)[C@H]2c1ccc(F)c(Br)c1` (stereo in doubt; 20b) the figure was 145 nM; with `CCC[C@@H]1OC(O)=C2C1=NC1=C(C(=O)COC1)[C@H]2c1ccc(F)c(Br)c1` (stereo in doubt; 22a), 1 nM; with `CCC[C@@H]1OC(O)=C2C1=NC1=C(C(=O)COC1)[C@H]2c1ccc(F)c(Br)c1` (stereo in doubt; 22b), 3.72 nM. `CCC[C@H]1OC(O)=C2C1=NC1=C(C(=O)COC1)[C@H]2c1ccc(F)c(Br)c1` (stereo in doubt; 23a): it took 3240 nM to reach a half-maximal effect (EC50).

The molecule `COC[C@H]1OC(O)=C2C1=NC1=C(C(=O)COC1)[C@H]2c1ccc(F)c(Br)c1` (stereo in doubt; 25a) gave an EC50 of 479 nM. As for `COC[C@H]1OC(O)=C2C1=NC1=C(C(=O)COC1)[C@H]2c1ccc(F)c(Br)c1` (stereo in doubt; 25b), the EC50 is 22.9 nM. This EC50 is about 21-fold lower than that of the molecule before. The figure for `CCCC[C@H]1OC(O)=C2C1=NC1=C(C(=O)COC1)[C@H]2c1ccc(F)c(Br)c1` (stereo in doubt; 29a) is 5130 nM; for `CC(C)C[C@H]1OC(O)=C2C1=NC1=C(C(=O)COC1)[C@H]2c1ccc(F)c(Br)c1` (stereo in doubt; 31a) it is 2510 nM. On to `CC[C@H]1OC(O)=C2C1=NC1=C(C(=O)C(C)(C)OC1)[C@H]2c1ccc(F)c(Br)c1` (stereo in doubt; 36a), for which it took 437 nM to reach a half-maximal effect (EC50). The molecule `CC[C@H]1OC(O)=C2C1=NC1=C(C(=O)C(C)(C)OC1)[C@H]2c1ccc(F)c(Br)c1` (stereo in doubt; 36b) gave an EC50 of 550 nM. The EC50 values of the last two molecules are within 1.5-fold of each other. Take `CC[C@H]1OC(O)=C2C1=NC1=C(C(=O)COC1(C)C)[C@H]2c1ccc(F)c(Br)c1` (stereo in doubt; 38a): the EC50 is 1580 nM. The molecule `CC[C@H]1OC(O)=C2C1=NC1=C(C(=O)COC1(C)C)[C@H]2c1ccc(F)c(Br)c1` (stereo in doubt; 38b) had an EC50 above 10000 nM.

As to `CCC[C@H]1OC(O)=C2C1=NC1=C(C(=O)COC1)[C@H]2c1ccc(F)c(Cl)c1` (stereo in doubt; 39a), the concentration giving a half-maximal response (EC50) is 3390 nM. This counts as single-digit micromolar. With `CCC[C@H]1OC(O)=C2C1=NC1=C(C(=O)COC1)[C@H]2c1ccc(F)c(I)c1` (stereo in doubt; 41a) the figure was 1950 nM; with `CCC[C@H]1OC(O)=C2C1=NC1=C(C(=O)COC1)[C@H]2c1ccc(Cl)c(Cl)c1` (stereo in doubt; 42a), 1320 nM; with `CCC[C@H]1OC(O)=C2C1=NC1=C(C(=O)COC1)[C@H]2c1ccc(Cl)c(Cl)c1` (stereo in doubt; 42b), 2000 nM. With `CCC[C@H]1OC(O)=C2C1=NC1=C(C(=O)COC1)[C@H]2c1ccc(Cl)c(Br)c1` (stereo in doubt; 43a), the EC50 is 813 nM. `CCC[C@H]1OC(O)=C2C1=NC1=C(C(=O)COC1)[C@H]2c1ccc(Cl)c(Br)c1` (stereo in doubt; 43b) showed an EC50 of 151 nM. The figure for `CCC[C@H]1OC(O)=C2C1=NC1=C(C(=O)COC1)[C@H]2c1ccc(Br)c(Cl)c1` (stereo in doubt; 44a) is 1050 nM; for `CCC[C@H]1OC(O)=C2C1=NC1=C(C(=O)COC1)[C@H]2c1ccc(Br)c(Cl)c1` (stereo in doubt; 44b) it is 437 nM; for `CCC[C@H]1OC(O)=C2C1=NC1=C(C(=O)COC1)[C@H]2c1ccc(Br)c(Br)c1` (stereo in doubt; 45a) it is 1150 nM.
